From paper PMC11298890 (iScience, 2024) come the findings set out here.

Structures are written as SMILES. Like-named read-outs stand apart in the source and are kept apart here.

For experiment [1], the system named is Plasmodium falciparum 3D7. The experiment is described as follows: Asexual blood stage parasite growth inhibition. The format is cell-based. The note with it: 3D7, 48 h, read-out: Pf-EC50 (ABS), Pf 3D7, 48 h.
For experiment [2], the target named is T1, HsPRS (Homo sapiens, UniProt P07814).
T1 sequence (P07814 1007-1512 limits assumed): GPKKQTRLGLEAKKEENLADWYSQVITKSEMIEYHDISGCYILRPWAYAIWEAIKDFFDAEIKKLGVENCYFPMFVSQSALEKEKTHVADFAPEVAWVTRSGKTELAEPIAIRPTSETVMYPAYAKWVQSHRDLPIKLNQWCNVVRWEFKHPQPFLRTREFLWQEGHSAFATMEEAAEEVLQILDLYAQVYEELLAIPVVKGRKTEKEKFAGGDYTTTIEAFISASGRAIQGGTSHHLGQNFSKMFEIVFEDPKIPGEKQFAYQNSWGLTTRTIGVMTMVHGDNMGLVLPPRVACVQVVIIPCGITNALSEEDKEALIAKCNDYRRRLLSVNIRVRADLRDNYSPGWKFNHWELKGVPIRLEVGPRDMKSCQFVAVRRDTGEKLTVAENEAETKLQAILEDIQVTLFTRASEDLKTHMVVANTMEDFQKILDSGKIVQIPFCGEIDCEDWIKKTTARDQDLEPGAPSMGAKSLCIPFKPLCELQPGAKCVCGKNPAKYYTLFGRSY
Nature of the experiment: Aminoacylation activity inhibition assay. The format is biochemical.

Experiment [3] concerns the target T1, HsPRS. The experiment is described as follows: Microscale thermophoresis. The following applies: Kd-Hs. In kind it is binding. The procedure, abridged:
(§1)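 Recombinant tag-cleaved PRS (affinity, heparin and gel-filtration purified) labelled on lysines with Red-NHS 2nd-generation dye and held at 100 nM. Kd from MST; two independent replicates.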
For orientation: In MST a laser heats a spot of the sample, and binding alters the fluorescence response.

The target of experiment [4] is T2, PfPRS (Plasmodium falciparum, UniProt Q8I5R7).
T2 sequence (Q8I5R7 250-746 limits assumed): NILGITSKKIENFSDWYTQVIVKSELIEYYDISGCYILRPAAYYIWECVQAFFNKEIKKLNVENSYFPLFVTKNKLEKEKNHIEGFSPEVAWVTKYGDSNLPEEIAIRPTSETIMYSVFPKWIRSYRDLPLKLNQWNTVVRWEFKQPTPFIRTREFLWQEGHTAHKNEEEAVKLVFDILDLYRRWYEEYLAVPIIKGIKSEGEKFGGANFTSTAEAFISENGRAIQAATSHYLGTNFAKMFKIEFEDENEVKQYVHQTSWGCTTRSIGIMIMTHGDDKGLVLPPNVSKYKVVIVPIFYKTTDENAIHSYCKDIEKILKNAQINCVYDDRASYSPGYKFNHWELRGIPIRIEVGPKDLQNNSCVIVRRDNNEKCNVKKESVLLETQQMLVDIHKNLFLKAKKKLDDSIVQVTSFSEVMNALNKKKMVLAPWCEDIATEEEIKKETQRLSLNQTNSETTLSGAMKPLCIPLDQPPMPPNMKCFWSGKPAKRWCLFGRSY
The format is binding. The following applies: Enzyme:Compound 1:50.

Experiment [5] deals with T1, HsPRS. In kind it is binding.
The target of experiment [6] is T2, PfPRS. The experiment is described as follows: Microscale thermophoresis. The format is binding. The note with it: for Kd: Kd-Pf. The procedure, abridged:
as §1

The target of experiment [7] is T2, PfPRS. Nature of the experiment: Aminoacylation activity inhibition assay. The format is biochemical.
Setting [8] is: replicate n = 1, MST, individual replicate 1.
Where [9] appears, read: replicate n = 2, MST, individual replicate 2.

What is called EC50 is the concentration needed to bring the measured effect to its halfway point. As usually defined, the IC50 is the concentration that gives 50% inhibition. Higher therefore signals weaker potency. In general, Kd refers to a measure of binding affinity in units of concentration. Low values mean tighter binding, high ones weaker binding.

Turning to `O=C(CC1NCCCC1O)Cn1cnc2cc(Br)c(Cl)cc2c1=O` (centres unmarked) [HFG, Halofuginone], in experiment [1], the concentration giving a half-maximal response (EC50) was 0.2 nM. Further, the IC50 stood at 10.9 nM against HsPRS [2] and 2.8 nM against PfPRS [7]. Besides, the Kd at HsPRS [3] (setting [8]) stood at 42.4 nM; on HsPRS [3] (setting [9]) it was 61.9 nM; at PfPRS [6] (setting [8]), 74.8 nM; on PfPRS [6] (setting [9]), 72.9 nM. Besides, the “PfPRS melting temperature (Tm)” value on PfPRS [4] (in presence of ATP (2 mM)) came out at 87.7 °C; at PfPRS [4] (in presence of L-pro (2 mM)), 54.7 °C; on PfPRS [4] (in presence of L-pro + ATP (2 mM)), 86.6 °C. In addition, the “HsPRS ΔTm from Apo Tm” value on HsPRS [5] is 61.4 (11.6) °C. In addition, at HsPRS [5] (enzyme + inhibitor only, no substrate, Enzyme:Compound 1:100), the “HsPRS melting temperature (Tm)” value is 61.4 (11.6) °C. The “SI-Kd (Hs/Pf)” value on PfPRS [6] (Kd-Hs / Kd-Pf) stood at 0.7. Further, the “SI-IC50 (Hs/Pf)” value on PfPRS [7] (IC50 of the human enzyme divided by that of the plasmodium enzyme) worked out at 3.9.
